Source: ChEMBL document CHEMBL1124929, “Indolo[2,1-a]isoquinolines. Syntheses, steroid hormone receptor binding affinities, and cytostatic activity” (1990)

Assays:
MDA-MB-231 [1] = assay: Cytostatic effect on hormone-independent MDA-MB 231 human breast cancer cell proliferation at 1x10E-5 M; assay type: functional
In short: (§1)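 Cells were plated at about 2 × 10⁴ per well in six-well dishes. MCF-7 cells were grown in modified improved MEM with 5% NCS, switched to charcoal-treated NCS two weeks before the test, and exposed for 5 days with a re-dose on day 4. MDA-MB 231 cells were grown in McCoy 5a with 10% NCS and exposed for 2 days. Compounds were given 1 day after plating in 0.1% DMSO, with DMSO-matched controls. Read-out was cell number as % T/C, mean of three experiments with six dishes.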

MDA-MB-231 [2] = assay: Effect on [3H]thymidine incorporation into MDA-MB 231 human breast cancer cells at 1x10E-5 M; assay type: functional
In short: (§2)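 Cells were seeded at ~2 × 10⁴ per well, treated from the next day in 0.1% DMSO, with DMSO controls. MCF-7 cells were held in charcoal-stripped NCS for 2 weeks, treated for 5 days and re-dosed on day 4. MDA-MB 231 cells were grown in McCoy 5a/10% NCS and treated for 2 days. At the end, 1 µCi [³H]thymidine per well was added for 2 h. Result is % T/C, mean of three experiments × six dishes.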

MDA-MB-231 [3] = assay: Effect on [3H]-thymidine incorporation into MDA-MB 231 human breast cancer cells at 1x10E-6M; assay type: functional; in short: as §2
MCF7 [4] = assay: Effect on hormone-dependent MCF-7 human breast cancer cell proliferation at 1x10E-5 M; assay type: functional; in short: as §1
MCF7 [5] = assay: Effect on [3H]-thymidine incorporation into MCF-7 human breast cancer cells at 1x10E-5 M; assay type: functional; in short: as §2
MCF7 [6] = assay: Effect on hormone-dependent MCF-7 human breast cancer cell proliferation at 1x10E-6M; assay type: functional; in short: as §1
MCF7 [7] = assay: Effect on [3H]thymidine incorporation into MCF-7 human breast cancer cells at 1x10E-6M; assay type: functional; in short: as §2
MDA-MB-231 [8] = assay: Cytostatic effect on hormone-independent MDA-MB 231 human breast cancer cell proliferation at 1x10E-6M; assay type: functional; in short: as §1
[9] = target: T1, Androgen Receptor (Bos taurus) (UniProt Q5EM59); assay: Relative binding affinity(RBA) for 50% displacement of [3H]mibolerone from Androgen receptor compared to testorone
T1 sequence (whole entry): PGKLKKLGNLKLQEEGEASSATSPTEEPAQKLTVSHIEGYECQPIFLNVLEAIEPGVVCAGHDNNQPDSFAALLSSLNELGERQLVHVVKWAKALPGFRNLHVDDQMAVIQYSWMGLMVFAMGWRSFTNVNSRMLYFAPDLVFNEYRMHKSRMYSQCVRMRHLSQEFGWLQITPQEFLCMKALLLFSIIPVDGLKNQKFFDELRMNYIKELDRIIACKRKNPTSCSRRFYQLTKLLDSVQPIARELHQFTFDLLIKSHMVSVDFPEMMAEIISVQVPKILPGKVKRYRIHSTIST
In short: (§3)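 Receptor source was calf uterine cytosol (105000g supernatant, 3 mg/mL protein in assay). Buffers were Tris/EDTA pH 7.4, with NaN₃ for ER, molybdate/glycerol for AR, and sucrose for PR. Tracers were 1 nM [³H]estradiol, [³H]mibolerone or [³H]Org 2058. Incubation was at 0–4 °C for 16 h (ER) or 2 h (AR, PR), with 4–6 competitor concentrations. Nonspecific binding used 2 µM of the unlabeled hormone. Separation was by dextran-coated charcoal. RBA is the ratio of IC50 values for hormone and compound ×100, mean of two triplicate experiments.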

[10] = target: Estrogen receptor (Bos taurus) (UniProt Q9XSB5+P49884); assay: Relative binding affinity(RBA) for 50% displacement of [3H]-estradiol from Estrogen receptor compared to 17-beta-estradiol; assay type: protein assay; in short: as §3
MDA-MB-231 [11] = assay: Cytostatic effect on hormone-independent MDA-MB 231 human breast cancer cell proliferation at5x10E-6M; assay type: functional; in short: as §1
MDA-MB-231 [12] = assay: Effect on [3H]thymidine incorporation into MDA-MB 231 human breast cancer cells at 5x10E-6M; assay type: functional; in short: as §2
MCF7 [13] = assay: Effect on hormone-dependent MCF-7 human breast cancer cell proliferation at 5x10E-6M; assay type: functional; in short: as §1
MCF7 [14] = assay: Effect on [3H]thymidine incorporation into MCF-7 human breast cancer cells at 5x10E-6M; assay type: functional; in short: as §2
MCF7 [15] = assay: Effect on [3H]thymidine incorporation into MCF-7 human breast cancer cells at 1x10E-5 M; assay type: functional; in short: as §2
[16] = target: T2, Estrogen receptor (Mus musculus) (UniProt O08537+P19785); assay: (§4) Estrogenic activity in uterotrophic assay in immature mice at 2 ug subcutaneous dose; assay type: functional
In short: (§5)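 Immature female NMRI mice, 20 days old, in groups of 6-10, were dosed sc once daily for three consecutive days. Compounds were given in PEG/0.9% saline 1:1; vehicle controls were included. Animals were killed 24 h after the last dose. Uteri were fixed in Bouin solution and the effect was taken as uterine dry weight (mg)/body weight (g) ×100, given as mean ± SD.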

[17] = target: T2, Estrogen receptor (Mus musculus); assay: (§6) Estrogenic activity in uterotrophic assay in immature mice at 50.0 ug subcutaneous dose; assay type: functional; in short: as §5
[18] = target: T2, Estrogen receptor (Mus musculus); assay: (§7) Estrogenic activity in uterotrophic assay in immature mice at 10.0 ug subcutaneous dose; assay type: functional; in short: as §5
[19] = target: T2, Estrogen receptor (Mus musculus); assay: as §4; assay type: functional; in short: as §5; remark: listed apart in the source
[20] = target: T2, Estrogen receptor (Mus musculus); assay: (§8) Estrogenic activity in uterotrophic assay in immature mice at 250 ug subcutaneous dose; assay type: functional; in short: as §5
[21] = target: T2, Estrogen receptor (Mus musculus); assay: as §6; assay type: functional; in short: as §5; remark: listed apart in the source
[22] = target: T2, Estrogen receptor (Mus musculus); assay: as §8; assay type: functional; in short: as §5; remark: listed apart in the source
[23] = target: T2, Estrogen receptor (Mus musculus); assay: as §7; assay type: functional; in short: as §5; remark: listed apart in the source
[24] = target: T2, Estrogen receptor (Mus musculus); assay: Inhibition of 0.4 ug estrone-stimulated uterine growth in mice at 10.0 ug subcutaneous dose; assay type: functional
In short: (§9)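 Immature 20-day-old female NMRI mice received sc injections on three consecutive days. Each injection held 0.4 µg estrone plus the compound in PEG/saline 1:1. […] Significance was tested by Mann-Whitney U test.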

[25] = target: T2, Estrogen receptor (Mus musculus); assay: Inhibition of 0.4 ug estrone-stimulated uterine growth in mice at 2 ug subcutaneous dose; assay type: functional; in short: as §9
[26] = target: T3, Androgen receptor (Mus musculus) (UniProt P19091); assay: Inhibition of testosterone-stimulated seminal vesicle growth in castrated mice supplemented with 0.3 mg of TP at 1000.0 ug; assay type: functional
T3 sequence (whole entry): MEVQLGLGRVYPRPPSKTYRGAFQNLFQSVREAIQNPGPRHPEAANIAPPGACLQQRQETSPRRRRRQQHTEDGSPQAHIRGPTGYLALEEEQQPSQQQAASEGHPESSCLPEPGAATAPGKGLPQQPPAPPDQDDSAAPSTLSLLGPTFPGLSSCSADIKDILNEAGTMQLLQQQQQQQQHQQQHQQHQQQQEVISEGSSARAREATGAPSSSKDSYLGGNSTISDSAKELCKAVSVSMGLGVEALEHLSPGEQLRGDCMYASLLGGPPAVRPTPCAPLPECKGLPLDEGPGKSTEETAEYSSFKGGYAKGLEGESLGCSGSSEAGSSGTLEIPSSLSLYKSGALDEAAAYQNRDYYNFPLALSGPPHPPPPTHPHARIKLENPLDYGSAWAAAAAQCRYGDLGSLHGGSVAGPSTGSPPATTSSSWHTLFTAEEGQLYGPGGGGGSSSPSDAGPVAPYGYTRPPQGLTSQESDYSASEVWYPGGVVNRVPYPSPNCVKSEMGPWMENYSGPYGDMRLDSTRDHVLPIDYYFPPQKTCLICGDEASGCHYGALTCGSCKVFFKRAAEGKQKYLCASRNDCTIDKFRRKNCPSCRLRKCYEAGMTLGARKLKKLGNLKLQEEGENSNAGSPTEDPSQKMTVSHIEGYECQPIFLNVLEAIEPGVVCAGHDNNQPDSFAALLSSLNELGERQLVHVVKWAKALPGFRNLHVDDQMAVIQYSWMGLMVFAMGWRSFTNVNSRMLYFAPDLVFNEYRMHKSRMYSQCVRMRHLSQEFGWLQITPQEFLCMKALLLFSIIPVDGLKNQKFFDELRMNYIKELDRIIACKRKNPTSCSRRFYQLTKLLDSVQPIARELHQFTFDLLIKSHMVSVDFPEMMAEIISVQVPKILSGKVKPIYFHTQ
In short: (§10)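 Adult male mice, 23–25 g, six per group, were used intact or castrated via the scrotal route under ether 5 days before the test. Castrates received 0.3 mg testosterone propionate daily. Compounds were injected daily in olive oil for nine days. Seminal vesicles were taken 24 h later, fixed in Bouin solution, dried overnight at 100 °C and weighed. Result is organ mg/body g ×100; % inhibition = [1 − treated/control] × 100.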

[27] = target: T2, Estrogen receptor (Mus musculus); assay: Inhibition of 0.4 ug estrone-stimulated uterine growth in mice at 250 ug subcutaneous dose; assay type: functional; in short: as §9
Bos taurus = organism: Bos taurus; assay: Relative binding affinity(RBA) as ratio of progesterone and compound required to displace [3H]-org 2058 binding to Progesterone receptor by 50%; in short: as §3
[28] = target: T3, Androgen receptor (Mus musculus); assay: Relative effect on seminal vesicle weight in adult and castrated mice at 1000 ug dose; assay type: functional, tissue-based; in short: as §10
[29] = target: T3, Androgen receptor (Mus musculus); assay: Relative effect on seminal vesicle weight in adult and castrated mice supplemented with 0.3 mg TP at 1000 ug dose; assay type: functional, tissue-based; in short: as §10
[30] = target: T3, Androgen receptor (Mus musculus); assay: Relative effect on seminal vesicle weight in adult and castrated mice at 100 ug dose; assay type: functional, tissue-based; in short: as §10
[31] = target: T2, Estrogen receptor (Mus musculus); assay: Inhibition of 0.4 ug estrone-stimulated uterine growth in mice at 50.0 ug subcutaneous dose; assay type: functional; in short: as §9
[32] = target: T3, Androgen receptor (Mus musculus); assay: Inhibition of seminal vesicle weight in intact mice at 100 ug
[33] = target: T2, Estrogen receptor (Mus musculus); assay: Estrogenic activity in uterotrophic assay in immature mice at 125 ug subcutaneous dose; assay type: functional; in short: as §5
[34] = target: T2, Estrogen receptor (Mus musculus); assay: (§11) Estrogenic activity in uterotrophic assay in immature mice at 40.0 ug subcutaneous dose; assay type: functional; in short: as §5
[35] = target: T2, Estrogen receptor (Mus musculus); assay: as §11; assay type: functional; in short: as §5; remark: listed apart in the source
[36] = target: T2, Estrogen receptor (Mus musculus); assay: Inhibition of 0.4 ug estrone-stimulated uterine growth in mice at 40.0 ug subcutaneous dose; assay type: functional; in short: as §9

T2 sequence (O08537 whole entry, looked up): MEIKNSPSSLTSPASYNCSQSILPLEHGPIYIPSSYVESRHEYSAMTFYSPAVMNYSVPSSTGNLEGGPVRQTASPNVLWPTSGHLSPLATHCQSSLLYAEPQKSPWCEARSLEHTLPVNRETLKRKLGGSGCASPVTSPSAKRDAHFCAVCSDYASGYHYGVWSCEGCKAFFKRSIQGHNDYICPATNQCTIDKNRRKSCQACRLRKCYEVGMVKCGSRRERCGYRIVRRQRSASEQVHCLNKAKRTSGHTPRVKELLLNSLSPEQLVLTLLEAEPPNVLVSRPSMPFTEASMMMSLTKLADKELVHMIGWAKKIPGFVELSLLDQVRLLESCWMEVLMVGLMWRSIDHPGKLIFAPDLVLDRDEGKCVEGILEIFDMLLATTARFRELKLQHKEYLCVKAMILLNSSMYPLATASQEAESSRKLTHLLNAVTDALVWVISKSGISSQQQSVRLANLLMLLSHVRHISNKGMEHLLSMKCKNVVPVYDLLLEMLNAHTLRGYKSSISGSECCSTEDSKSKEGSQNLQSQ
T2 sequence (P19785 whole entry, looked up): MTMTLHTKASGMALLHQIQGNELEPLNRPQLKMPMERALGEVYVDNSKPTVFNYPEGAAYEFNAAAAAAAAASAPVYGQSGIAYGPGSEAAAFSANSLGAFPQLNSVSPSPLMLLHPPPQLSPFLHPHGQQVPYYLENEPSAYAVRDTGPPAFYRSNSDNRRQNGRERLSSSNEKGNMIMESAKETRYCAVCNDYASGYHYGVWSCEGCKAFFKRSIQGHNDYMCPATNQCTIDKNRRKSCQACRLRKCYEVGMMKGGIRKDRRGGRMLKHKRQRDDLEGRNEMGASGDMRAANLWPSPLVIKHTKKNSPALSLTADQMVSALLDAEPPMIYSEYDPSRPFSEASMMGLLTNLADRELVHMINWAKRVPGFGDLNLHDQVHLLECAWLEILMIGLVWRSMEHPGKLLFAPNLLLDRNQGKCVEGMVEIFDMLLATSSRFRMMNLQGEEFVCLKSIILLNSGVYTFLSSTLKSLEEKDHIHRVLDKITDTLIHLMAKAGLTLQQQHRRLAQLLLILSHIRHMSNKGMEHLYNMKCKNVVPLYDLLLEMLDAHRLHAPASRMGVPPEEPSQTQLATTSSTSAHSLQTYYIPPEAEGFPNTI

SMILES	T/C (MDA-MB-231 [1])	T/C (MDA-MB-231 [2])	T/C (MDA-MB-231 [3])	T/C (MCF7 [4])	T/C (MCF7 [6])	T/C (MCF7 [7])	T/C (MDA-MB-231 [8])	RBA [9]	RBA [10]	T/C (MDA-MB-231 [11])	T/C (MDA-MB-231 [12])	T/C (MCF7 [13])	T/C (MCF7 [14])	T/C (MCF7 [15])	Effect [16]	inhibition [25]	RBA (Bos taurus)	also measured
CC/C(=C(\c1ccccc1)c1ccc(OCCN(C)C)cc1)c1ccccc1 [TAMOXIFEN]	94%	97%	100%	17%	51%	46%	107%	–	–	–	–	–	–	–	–	–	–	T/C (MCF7 [5]): 5%
CCC1Cc2cc(OC(C)=O)ccc2-c2cc3ccc(OC(C)=O)cc3n21 (stereo not drawn)	11%	8%	93%	6%	67%	42%	98%	2.5	4	11%	11%	39%	24%	2%	11.5	2.8%	0.05	Effect [17]: 18.5; Effect [18]: 44.5; Effect [19]: 49.6; Effect [20]: 48.2; Effect [21]: 18.5; Effect [22]: 40.5; Effect [23]: 15.7; inhibition [24]: 17.4%; inhibition [26]: 12%; inhibition [27]: 6.8%; Relative seminal vesicle weight [28]: 121; Relative seminal vesicle weight [29]: 200; Relative seminal vesicle weight [30]: 156; inhibition [31]: 31%; inhibition [32]: 21%
CC(=O)Oc1ccc2cc3n(c2c1)CCc1cc(OC(C)=O)c(OC(C)=O)cc1-3	–	–	–	–	–	–	–	< 0.01	0.05	–	–	–	–	–	–	–	–	–
CCC1Cc2cc(OC(C)=O)c(OC(C)=O)cc2-c2cc3cc(OC(C)=O)ccc3n21 (stereo not drawn)	51%	38%	77%	22%	89%	95%	100%	< 0.01	2.9	62%	35%	39%	11%	3%	21.2	11.7%	0.04	Effect [33]: 55.8; Effect [34]: 42.8; Effect [35]: 49.7; inhibition [36]: 15.7%
